Screens: PubChem, several laboratories
Thrombin inh – inhibitors of human thrombin; actives 0.26% (n = 220,000); alpha-thrombin, Boc-VPR-AMC fluorogenic substrate cleavage; inhibition, % at 5 µM; P00734;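 active = inhibition at or above 40%; inactive = inhibition below 40%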;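 also: 0% = enzyme with no compound and 100% = wells without enzyme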
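Material: human alpha-thrombin protein. Incubation: reaction at ambient temperature. Technique: fluorescence of released AMC, ex 355 nm, em 460 nm. Control set: no-compound enzyme wells and no-enzyme blanks. Also added: Boc-VPR-AMC substrate, 15 µM final. Buffer or medium: pH 7.5 Tris (50 mM) with NaCl 150 mM, Tween 20 0.05%.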
AHR activator – human AHR activation | P35869 | AHR-responsive luciferase reporter cells, luminescence | activation, % at 5 µM | actives 2.5% (n = 320,000) | AID 2796; in the data active = activation above about 47%;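 also: 0% = vehicle wells and 100% = reference agonist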
FXIIa inh – inhibitors of human coagulation factor XIIa; P00748; actives 0.3% (n = 220,000); inhibition, % at 5 µM; purified FXIIa, Boc-QGR-AMC fluorogenic substrate, 2 h; in the data active = inhibition above about 40%;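 also: 0% = enzyme with no compound and 100% = blank without enzyme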
FXIa inh – inhibitors of human coagulation factor XIa; inhibition, % at 5 µM; AID 798; purified FXIa, Boc-Glu-Ala-Arg-AMC fluorogenic substrate; actives 0.14% (n = 220,000); P03951;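 active = inhibition of at least 40%; inactive = inhibition below 40%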;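 also: fluorescence of freed AMC excited at 355 nm; 0% = enzyme without compound and 100% = no enzyme blank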
STAT3 act – increases IL-6 driven STAT3 reporter signal; U3A cells, IL-6 STAT3-luciferase reporter, luminescence; 100% = signal with IL-6 EC80 alone; activation (% of control), % at 5.6 µM; actives 0.91% (n = 190,000); AID 871;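 active = activation above the screen-wide mean of compound activation plus 3 SD, cut at about 130% in these data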;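 also: 0% = background luminescence of wells with medium and substrate only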
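Detection: reporter luminescence signal / Assay system: STAT1-lacking human U3A cells, STAT3 luciferase reporter / Incubation: compound pre-incubation 1 h before IL-6, then 6 h stimulation at 37 °C / Control set: IL-6-only high control / Read-out: % activation relative to IL-6 control / Probe or stimulus: Interleukin-6, 33 ng/mL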
hK5 inh – blocks human kallikrein 5 protease activity. recombinant hK5, fluorogenic AMC substrate cleavage. inhibition, % at 5 µM. actives 0.59% (n = 210,000). AID 873;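 active = inhibition of 40% or more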;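 also: 0% = enzyme controls without compound and 100% = no-enzyme blanks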
Target sequence (Q9Y337 67-293 limits assumed): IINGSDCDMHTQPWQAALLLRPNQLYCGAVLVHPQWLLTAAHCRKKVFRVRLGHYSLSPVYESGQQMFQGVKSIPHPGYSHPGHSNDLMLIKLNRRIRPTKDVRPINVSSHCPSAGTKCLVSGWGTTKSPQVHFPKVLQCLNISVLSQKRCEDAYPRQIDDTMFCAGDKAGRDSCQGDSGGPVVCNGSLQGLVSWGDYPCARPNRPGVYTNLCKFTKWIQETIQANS
* marks the source's active call; other numbers are inactive results; . = no result given. Hits are enriched below; roughly 3.5% of the tested compounds scored in any of these assays.

SMILES	Thrombin inh	AHR activator	FXIIa inh	FXIa inh	STAT3 act	hK5 inh
CCCCn1c(=N)n(CC(=O)c2ccc(OC)cc2)c2ccccc21	-2.4	28.0	9.4	-7.6	.	-1.1
COc1ccc(CN(C(=O)c2ccc3c(c2)OCCO3)C(C(=O)NC2CCCCC2)c2ccc3ncccc3c2)cc1 (stereo unspecified)	3.5	-0.2	-0.4	-6.3	102.2	149.7*
CCc1ccccc1NC(=O)CN1CCN(C(=O)CCC(=O)N2CCC(c3ccccc3)=N2)CC1	.	-0.4	.	.	.	.
Cn1c(Oc2ccc(Cl)cc2)c(C=O)c2ccccc21	-6.7	10.9	3.8	2.1	141.0*	-0.9
Cc1cc(-n2c(C)cc(C(=O)COc3ccc([N+](=O)[O-])cc3)c2C)no1	-4.3	6.1	5.4	-3.2	94.2	-1.1
Cc1ccc(C)c(CN2C(=O)C(C)Oc3ccc(C)cc32)c1 (stereo unspecified)	-4.7	-0.3	2.1	3.5	99.3	-16.9
Cc1cc(C)n(-c2ccc(C(=O)Nc3nc4ccccc4s3)cc2)n1	-1.7	-7.5	-9.2	-9.2	99.9	-14.7
O=C(Nc1cc(S(=O)(=O)N2CCOCC2)ccc1N1CCCCC1)c1ccccc1Br	.	14.4	.	.	.	.
O=[N+]([O-])CC(=Nc1ccc(Cl)cc1)N/N=C\c1oc(O)c2ccccc12	-2.4	95.0*	5.8	-1.5	135.6*	-11.7
O=P(CCC(F)(F)F)(CCC(F)(F)F)CCC(F)(F)F	-0.1	4.3	7.5	-2.5	97.9	-14.0
Cn1ncc(Cl)c(Oc2ccc(Cl)cc2)c1=O	0.9	8.0	16.3	10.2	104.8	-4.8
Cc1ccc(C)c(NC(=O)C[n+]2ccccc2)c1	.	-1.1	.	.	.	.
CCOC(=O)C1=C(COC(=O)c2ccco2)NC(=O)NC1CC (stereo unspecified)	.	-1.6	.	.	.	.
CN(C)S(=O)(=O)c1cc(NC(=O)COC(=O)CCc2ccccc2)ccc1Cl	.	-0.8	.	.	.	.
Cc1ccc(NP(=O)(c2ccc(N(C)C)cc2NC(=O)c2cccs2)N2CCOCC2)cc1Cl (stereo unspecified)	-1.9	50.0*	9.9	7.5	127.2	-2.4
C/C(=N\NC(N)=S)c1ccc(-n2ccnc2)cc1	-2.4	112.7*	5.5	0.2	.	2.8
Nc1c(-c2ccccn2)cnn1-c1nc(-c2ccc(F)cc2)cs1	-7.0	63.1*	3.1	-4.8	99.3	-5.1
CS(=O)(=O)c1ccc(Cl)c(NC(=O)CCl)c1	-1.1	-0.4	10.0	1.0	93.1	.
C/C(=N\N=c1/sc2ccccc2n1C)c1ccc(N2CCOCC2)cc1	-7.6	53.4*	4.9	-3.9	110.8	3.6
COc1ccc(NC(=O)CSc2nc(N)c(C(=O)Nc3ccc(N(C)C)cc3)s2)cc1	7.1	49.7*	7.6	3.5	98.9	6.1
CCNc1sc(C(=O)c2cccs2)c(N)c1C#N	6.9	11.7	23.5	4.1	106.3	-18.8
Nc1ccc(-c2nc3c(Cl)c(N)ccc3[nH]2)cc1	-8.0	59.9*	-70.1	-28.9	98.0	-118.7
Cc1cccc2nc(CSc3nc4cc([N+](=O)[O-])ccc4s3)cn12	1.6	7.5	11.8	23.4	89.0	-6.5
O=C(Cc1cccs1)Nc1nnc(Cc2ccc(F)cc2)s1	22.9	.	30.6	15.3	88.5	76.8*
CN(C)c1ccc(C(O)Cc2nc3ccccc3n2C)cc1 (stereo unspecified)	.	60.1*	.	.	.	.
SMILES	Thrombin inh	AHR activator	FXIIa inh	FXIa inh	STAT3 act	hK5 inh
Cc1cccc(NC(=O)CSc2nnc(-c3ccncc3)n2C)c1	2.4	-5.4	30.5	21.1	79.5	-9.2
COc1cccc(NC(=S)NCCC(c2ccccc2)c2ccccc2)c1	41.3*	6.1	-0.3	-15.1	92.0	-20.2
O=C(/C=C/c1ccco1)Nc1cccnc1	-1.9	71.0*	11.2	2.6	102.9	.
CC(C)Sc1nc2c(cnn2-c2ccccc2)c(=O)[nH]1	-3.6	24.2	9.6	2.2	107.5	0.1
O=C1c2ccccc2C(=O)N1OCc1ccc(Cl)cc1	-5.1	51.3*	8.1	-1.6	120.5	-6.2
COc1ccc2nc(SCC(=O)Nc3ccc(S(=O)(=O)Nc4nccc(C)n4)cc3)[nH]c2c1	0.0	-0.3	13.6	3.9	101.9	-18.4
CCCn1c2ccc(/C(C)=N\O)cc2c2cc(/C(C)=N/O)ccc21	-12.3	48.0*	-7.3	1.0	95.6	-3.5
O=C(CCCl)Nc1cc(SCCO)cc([N+](=O)[O-])c1	5.5	2.6	10.6	-10.3	98.8	-8.7
COc1ccc(Cl)cc1NC(=O)C/C(C)=N/NC(=O)c1ccccc1Cl	.	14.5	.	.	.	.
Cn1c(=NC(=O)c2cccc([N+](=O)[O-])c2)sc2ccccc21	-8.1	18.7	14.4	2.9	135.8*	3.3
O=C(O)c1nc(N2CCCC2)ncc1Cl	-7.6	1.4	-7.5	1.5	101.0	-15.2
O=C1NN=COc2ccccc21	2.2	33.7	4.5	-2.5	133.3*	-3.8
O=C(NCCc1c[nH]c2ccccc12)c1cc(Cl)c2c(c1)OCO2	.	47.8*	.	.	.	.
CC(=O)c1cccc(NC(=S)Nc2cccc3ccccc23)c1	.	54.5*	.	.	.	.
CC(Sc1nncn1C)C(=O)NCc1ccc2c(c1)OCO2 (stereo unspecified)	77.2*	-1.0	27.9	31.7	106.0	26.9
CCCCCCCCCC(=O)Nn1cnc2ccccc2c1=O	1.6	-1.6	52.0*	31.5	99.4	70.0*
CCCn1c2c(c(O)c(C(=O)Nc3nccs3)c1=O)CCCC2	100.6*	20.6	14.8	-4.5	121.3	32.6
CCOC(=O)C(C(=O)Nc1ccccc1C)C1CCCCC1 (stereo unspecified)	-1.8	0.0	-1.6	-6.2	105.1	3.4
CC(=O)Nc1nc(C)c(-c2csc(Nc3ccc(O)cc3)n2)s1	0.1	48.9*	16.2	5.2	74.0	-2.8
CC(=O)Nc1ccc(OCC(=O)Nc2ccc(Cl)c(S(=O)(=O)N3CCOCC3)c2)cc1	.	-1.1	.	.	.	.
CCN(CC)C(=O)c1[nH]cnc1C(=O)Nc1ccc(Cl)cc1	.	74.7*	.	.	.	.
COc1ccccc1NS(=O)(=O)c1cccc(-n2c(O)c(C=Nc3ccccc3C(=O)O)c3ccccc3c2=O)c1	0.6	-2.5	10.3	4.5	.	5.5
Cc1ccc(NC(=O)Nc2cc(S(C)(=O)=O)ccc2Cl)cc1	0.3	47.0*	0.6	9.2	.	1.0
